Measured values from ChEMBL document CHEMBL4011654, “Mitochondria-Targeted Lupane Triterpenoid Derivatives and Their Selective Apoptosis-Inducing Anticancer Mechanisms” (J Med Chem, 2017).
Activity calls are given as the source filed them. The rule behind the calls is not given here.

Columns and labels:
[1] = tested on: L02; experiment: Cytotoxicity against human HL-7702 cells assessed as cell growth inhibition after 48 hrs by MTT assay; format: cell-based; settings: L02, 48 h
Procedure, shortened: (§1)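 Adherent cells seeded at 5000/well, left 16−24 h, then exposed 48 h at 37 °C, 5% CO2 in RPMI with 10% FBS. Medium refreshed, MTT added for 4 h at 37 °C, medium removed, formazan dissolved in DMSO, OD570 read. IC50 taken as concentration inhibiting growth by 50%; triplicate.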

[2] = tested on: ECa-109 cell line; experiment: Cytotoxicity against human ECA109 cells assessed as cell growth inhibition after 48 hrs by MTT assay; format: functional, cell-based; settings: ECa-109, 48 h; procedure, shortened: as §1
[3] = tested on: K562; experiment: Cytotoxicity against human K562 cells assessed as cell growth inhibition after 48 hrs by MTT assay; format: functional, cell-based; settings: K562, 48 h
Procedure, shortened: (§2)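 Suspension cells seeded at 5000/well (HL-60 in IMDM, K562 in RPMI, both with 10% FBS) and treated. MTT then added for 4 h at 37 °C; plates centrifuged at 3000 rpm for 30 min, medium removed, DMSO added, OD570 read. IC50 taken as concentration giving 50% growth inhibition; triplicate.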

[4] = tested on: HepG2; experiment: Cytotoxicity against human HepG2 cells assessed as cell growth inhibition after 48 hrs by MTT assay; format: functional, cell-based; settings: HepG2, 48 h; procedure, shortened: as §1
[5] = tested on: HL-60; experiment: Cytotoxicity against human HL60 cells assessed as cell growth inhibition after 48 hrs by MTT assay; format: functional, cell-based; settings: HL-60, 48 h; procedure, shortened: as §2
[6] = tested on: A549; experiment: Cytotoxicity against human A549 cells assessed as cell growth inhibition after 48 hrs by MTT assay; format: functional, cell-based; settings: A549, 48 h; procedure, shortened: as §1
[7] = tested on: K562; experiment: Induction of apoptosis in human K562 cells assessed as decrease in cytochrome c level in mitochondria up to 6 uM after 48 hrs by Western blot analysis; format: functional, cell-based
Procedure, shortened: (§3)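 K562 treated 48 h, then lysed on ice for 30 min; cytosolic and mitochondrial fractions isolated by kit where needed, protein measured by BCA. 60 μg/lane run on SDS-PAGE, transferred to PVDF, blocked in 5% milk/TBST for 4 h. Probed for cytochrome c, caspase-9, caspase-3 (total/cleaved), PARP; alkaline phosphatase secondary.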

[8] = tested on: K562; experiment: Induction of mitochondrial membrane depolarization in human K562 cells assessed as cells with mitochondrial membrane potential loss at 2 uM after 48 hrs by JC-1 staining based flow cytometric analysis (reference value: 1.89 to 2.23%); format: functional
[9] = tested on: K562; experiment: Induction of mitochondrial membrane depolarization in human K562 cells assessed as cells with intact mitochondrial membrane potential at 2 uM after 48 hrs by JC-1 staining based flow cytometric analysis (reference value: 97.63 to 97.67%); format: functional
Procedure, shortened: (§4)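 K562 seeded at 4 × 10^5 cells/well, after 12 h treated 48 h. Cells washed in ice-cold PBS, loaded with JC-1 ([…]) at 37 °C for 15 min, rinsed, and analysed by flow cytometry (% cells with red aggregates) and fluorescence microscopy (red aggregates vs green monomers).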

[10] = tested on: K562; experiment: Induction of apoptosis in human K562 cells assessed as late apoptotic cells at 3 uM after 48 hrs by Annexin V-FITC/propidium iodide-staining based flow cytometric analysis (reference value: 2.25 to 2.67%); format: functional
Procedure, shortened: (§5)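 K562 seeded at 4 × 10^5 cells/well, 12 h, then exposed 48 h. Cells washed in ice-cold PBS, suspended in binding buffer, stained with annexin V-FITC and PI for 15 min at room temperature in the dark, and read by flow cytometry within 1 h. Cells counted as early/late apoptotic as % of total; n = 3.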

[11] = tested on: K562; experiment: Induction of apoptosis in human K562 cells assessed as viable cells at 3 uM after 48 hrs by Annexin V-FITC/propidium iodide-staining based flow cytometric analysis (reference value: 95.75 to 96.56%); format: functional; settings: K562, 48 h, read-out: Activity; procedure, shortened: as §5
[12] = tested on: K562; experiment: Induction of apoptosis in human K562 cells assessed as necrotic cells at 1 uM after 48 hrs by Annexin V-FITC/propidium iodide-staining based flow cytometric analysis (reference value: 0.13 to 0.27%); format: functional; procedure, shortened: as §5
[13] = tested on: K562; experiment: Induction of apoptosis in human K562 cells assessed as early apoptotic cells at 1 uM after 48 hrs by Annexin V-FITC/propidium iodide-staining based flow cytometric analysis (reference value: 0.92 to 1.45%); format: functional; procedure, shortened: as §5
[14] = tested on: K562; experiment: Decrease in mitochondrial membrane potential in human K562 cells at 1 to 2 uM after 48 hrs by JC-1 staining based fluorescence microscopic analysis; format: functional, cell-based; procedure, shortened: as §4
[15] = tested on: K562; experiment: Induction of apoptosis in human K562 cells assessed as necrotic cells at 3 uM after 48 hrs by Annexin V-FITC/propidium iodide-staining based flow cytometric analysis (reference value: 0.13 to 0.27%); format: functional; procedure, shortened: as §5
[16] = tested on: K562; experiment: Induction of mitochondrial membrane depolarization in human K562 cells assessed as cells with intact mitochondrial membrane potential at 6 uM after 48 hrs by JC-1 staining based flow cytometric analysis (reference value: 97.63 to 97.67%); format: functional
[17] = tested on: K562; experiment: Induction of apoptosis in human K562 cells assessed as upregulation of cleaved PARP up to 6 uM after 48 hrs by Western blot analysis; format: functional, cell-based
[18] = tested on: K562; experiment: Induction of apoptosis in human K562 cells assessed as early apoptotic cells at 2 uM after 48 hrs by Annexin V-FITC/propidium iodide-staining based flow cytometric analysis (reference value: 0.92 to 1.45%); format: functional; procedure, shortened: as §5
[19] = tested on: K562; experiment: Induction of apoptosis in human K562 cells assessed as increase in cytosolic cytochrome c level up to 6 uM after 48 hrs by Western blot analysis; format: functional, cell-based; procedure, shortened: as §3
[20] = tested on: K562; experiment: Induction of apoptosis in human K562 cells assessed as viable cells at 1 uM after 48 hrs by Annexin V-FITC/propidium iodide-staining based flow cytometric analysis (reference value: 95.75 to 96.56%); format: functional; settings: K562, 48 h, read-out: Activity; procedure, shortened: as §5
[21] = tested on: K562; experiment: Induction of apoptosis in human K562 cells assessed as early apoptotic cells at 3 uM after 48 hrs by Annexin V-FITC/propidium iodide-staining based flow cytometric analysis (reference value: 0.92 to 1.45%); format: functional; procedure, shortened: as §5
[22] = tested on: K562; experiment: Induction of mitochondrial membrane depolarization in human K562 cells assessed as cells with mitochondrial membrane potential loss at 4 uM after 48 hrs by JC-1 staining based flow cytometric analysis (reference value: 1.89 to 2.23%); format: functional
[23] = tested on: K562; experiment: Induction of apoptosis in human K562 cells assessed as viable cells at 2 uM after 48 hrs by Annexin V-FITC/propidium iodide-staining based flow cytometric analysis (reference value: 95.75 to 96.56%); format: functional; settings: K562, 48 h, read-out: Activity; procedure, shortened: as §5
[24] = tested on: K562; experiment: Induction of apoptosis in human K562 cells assessed as necrotic cells at 2 uM after 48 hrs by Annexin V-FITC/propidium iodide-staining based flow cytometric analysis (reference value: 0.13 to 0.27%); format: functional; procedure, shortened: as §5
[25] = tested on: K562; experiment: Induction of apoptosis in human K562 cells assessed as late apoptotic cells at 1 uM after 48 hrs by Annexin V-FITC/propidium iodide-staining based flow cytometric analysis (reference value: 2.25 to 2.67%); format: functional; procedure, shortened: as §5
[26] = tested on: K562; experiment: Induction of apoptosis in human K562 cells assessed as late apoptotic cells at 2 uM after 48 hrs by Annexin V-FITC/propidium iodide-staining based flow cytometric analysis (reference value: 2.25 to 2.67%); format: functional; procedure, shortened: as §5
[27] = tested on: K562; experiment: Induction of mitochondrial membrane depolarization in human K562 cells assessed as cells with intact mitochondrial membrane potential at 4 uM after 48 hrs by JC-1 staining based flow cytometric analysis (reference value: 97.63 to 97.67%); format: functional
[28] = tested on: K562; experiment: Induction of mitochondrial membrane depolarization in human K562 cells assessed as cells with mitochondrial membrane potential loss at 6 uM after 48 hrs by JC-1 staining based flow cytometric analysis (reference value: 1.89 to 2.23%); format: functional
[29] = tested on: K562; experiment: Induction of apoptosis in human K562 cells after 48 hrs by Annexin V-FITC/propidium iodide-staining based flow cytometric analysis; format: functional, cell-based; procedure, shortened: as §5
[30] = tested on: K562; experiment: Decrease in mitochondrial membrane potential in human K562 cells after 48 hrs by JC-1 staining based flow cytometry; format: functional, cell-based; procedure, shortened: as §4
[31] = tested on: K562; experiment: Induction of ROS generation in human K562 cells at 1 uM after 48 hrs by DCFH-DA probe based flow cytometric analysis relative to control; format: functional
Procedure, shortened: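 K562 seeded at 4 × 10^5 cells/well, 12 h, then treated 48 h. Washed cells loaded with DCFH-DA in FBS-free medium at 37 °C for 30 min, rinsed, read by flow cytometry. ROSup was the positive control; mean ± SD, n = 3.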

[32] = tested on: K562; experiment: Antitumor activity against CM-Dil-labeled human K562 cells xenografted in wild-type zebrafish embryos assessed as tumor growth inhibition at 10 ug/ml measured after 48 hrs by confocal microscopic analysis; format: functional, cell-based
Procedure, shortened: (§6)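 K562 cells labelled with CM-Dil, suspended in FBS-free medium at (1 × 107)/mL and microinjected into wild-type zebrafish embryos kept at 28 °C in embryonic medium. After 4 h, embryos with the same injection spot were pooled at 15−20 per well and exposed to compound; Taxol served as positive control. At 48 h, confocal imaging gave fluorescent area (migration) and fluorescence intensity (cell number); n = 15.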

[33] = tested on: K562; experiment: Antitumor activity against CM-Dil-labeled human K562 cells xenografted in wild-type zebrafish embryos assessed as reduction in cell migration at 10 ug/ml measured after 48 hrs by confocal microscopic analysis; format: functional, cell-based; procedure, shortened: as §6

C=C(C)[C@@H]1CC[C@]2(COC(=O)CCCC[P+](c3ccccc3)(c3ccccc3)c3ccccc3)CC[C@]3(C)[C@H](CC[C@@H]4[C@@]5(C)CC[C@H](OC=O)C(C)(C)[C@@H]5CC[C@]43C)[C@@H]12
IC50 [1]: 8.32 µM
IC50 [2]: 0.95 µM
IC50 [3]: 0.81 µM
IC50 [4]: 1.11 µM
IC50 [5]: 0.71 µM
IC50 [6]: 1.1 µM

C=C(C)[C@@H]1CC[C@]2(C(=O)O)CC[C@]3(C)[C@H](CC[C@@H]4[C@@]5(C)CC[C@H](OC(=O)CCCC[P+](c6ccccc6)(c6ccccc6)c6ccccc6)C(C)(C)[C@@H]5CC[C@]43C)[C@@H]12.[Br-]
Activity [7]: Active
Activity [8]: 24.68%
Activity [9]: 75.16%
Activity [10]: 26.46%
viability at 3 µM [11]: 61.4%
IC50 [1]: 4.92 µM
Activity [12]: 0.14%
Activity [13]: 9.55%
Activity [14]: Active
Activity [15]: 0.7%
Activity [16]: 27.63%
Activity [17]: Active
Activity [18]: 10.78%
Activity [19]: Active
viability at 1 µM [20]: 81%
Activity [21]: 11.47%
Activity [22]: 58.36%
viability at 2 µM [23]: 72.6%
Activity [24]: 0.23%
IC50 [2]: 0.92 µM
Activity [25]: 9.35%
Activity [26]: 16.43%
IC50 [3]: 1.24 µM
Activity [27]: 41.5%
Activity [28]: 72.12%
IC50 [4]: 1.07 µM
Activity [29]: Dose-dependent effect
IC50 [5]: 0.32 µM
Activity [30]: Dose-dependent effect
IC50 [6]: 1.26 µM
Activity [31]: 50%

O=C(O)CCCC[P+](c1ccccc1)(c1ccccc1)c1ccccc1
IC50 [1]: > 200 µM
IC50 [2]: 112 µM
IC50 [3]: > 200 µM
IC50 [4]: 158 µM
IC50 [5]: 118 µM
IC50 [6]: 172 µM

C=C(C)[C@@H]1CC[C@]2(C(=O)OCC)CC[C@]3(C)[C@H](CC[C@@H]4[C@@]5(C)CC[C@H](OC(=O)CCCC[P+](c6ccccc6)(c6ccccc6)c6ccccc6)C(C)(C)[C@@H]5CC[C@]43C)[C@@H]12
IC50 [1]: 7.85 µM
IC50 [2]: 6.04 µM
IC50 [3]: 4.03 µM
IC50 [4]: 4.54 µM
IC50 [5]: 2.75 µM
IC50 [6]: 4.79 µM

CC(=O)O[C@H]1C(=O)[C@@]2(C)[C@H]([C@H](OC(=O)c3ccccc3)[C@]3(O)C[C@H](OC(=O)[C@H](O)[C@@H](NC(=O)c4ccccc4)c4ccccc4)C(C)=C1C3(C)C)[C@]1(OC(C)=O)CO[C@@H]1C[C@@H]2O
TGI [32]: Active
Activity [33]: Active
